Laboratory results reported in ChEMBL document CHEMBL1131104, “Bicyclic acylguanidine Na+/H+ antiporter inhibitors” (J Med Chem, 1998).
pIC50: −log10 of the molar value.

Legend:
[1] = biological target: Sodium/hydrogen exchanger (Oryctolagus cuniculus, UniProt P23791+P50482+P26432); assay: Sodium/hydrogen exchanger antiport activity was measured using [22]Na+ uptake inhibition assay in acidified rabbit erythrocytes; type: cell-based
How it was run: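 Acidified rabbit erythrocytes; 22Na+ uptake measured in incubation buffer containing 10 mM Na+. Na+/H+-dependent uptake taken as the EIPA-sensitive portion of 22Na+ uptake.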

Homo sapiens [2] = species on record: Homo sapiens; assay: Concentration to achieve half-maximal inhibition of acid-induced swelling in human platelets using platelet swelling assay; type: functional
How it was run: (§1)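 Human platelet-rich plasma from citrated venous blood (centrifuged 1000 rpm, 20 min, RT; pH adjusted to 7.4; used within 4–5 h). Final 2 × 10^8 platelets/mL in pH 6.6 buffer: 120 mM Na propionate, 20 mM K propionate, 20 mM HEPES, 10 mM glucose, 5 mM KCl, 1 mM MgCl2, 1 mM CaCl2, 0.86% DMSO. Swelling followed as absorbance drop at 680 nm over 4 min.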

Homo sapiens [3] = species on record: Homo sapiens; assay: Concentration to achieve half-maximal inhibition of acid-induced swelling in human platelets using platelet swelling assay(PSA).; type: functional; how it was run: as §1

Row | SMILES | IC50 [1] [nM] | pIC50 (Homo sapiens [2]) | pIC50 (Homo sapiens [3])
1 | Cc1cc2c(cc1C(=O)N=C(N)N)S(=O)(=O)CCC2=O | 96 | 5.44 | 
2 | Cc1cc2c(cc1C(=O)N=C(N)N)S(=O)(=O)CCC21OCCO1 | 130 | 5.93 | 
3 | CC1(C)CC(C)(C)S(=O)(=O)c2cc(C(=O)N=C(N)N)ccc21 | 360 | 5.68 | 
4 | Cc1cc2c(cc1C(=O)N=C(N)N)S(=O)(=O)C(C)(C)C2=O | 93 | 6.45 | 
5 | CO/N=C1\CS(=O)(=O)c2cc(C(=O)N=C(N)N)c(C)cc21 | 45 | 6.28 | 
6 | C=C1CCS(=O)(=O)c2cc(C(=O)N=C(N)N)c(C)cc21 | 29 |  | 5.86
7 | Cc1cc2c(cc1C(=O)N=C(N)N)S(=O)(=O)C(C)(C)CO2 | 36 | 6.07 | 
8 | Cc1cc2c(cc1C(=O)N=C(N)N)S(=O)(=O)C/C2=N\O | 16 | 6.71 | 
9 | Cc1cc2c(cc1C(=O)N=C(N)N)S(=O)(=O)CC21OCCO1 | 60 | 6.31 | 
10 | N=C(N)NC(=O)c1ccc2c(c1)S(=O)(=O)CC2 | 790 | < 4.00 | 
11 | Cc1cc2c(cc1C(=O)N=C(N)N)S(=O)(=O)CC2 | 60 | 6.23 | 
12 | COC1CS(=O)(=O)c2cc(C(=O)N=C(N)N)ccc21 (stereo not drawn) | 700 | < 4.00 | 
13 | Cc1cc2c(cc1C(=O)N=C(N)N)S(=O)(=O)CC2N (stereo not drawn) | 116 | 6.16 | 
14 | Cc1cc2c(cc1C(=O)N=C(N)N)S(=O)(=O)CCC2C (stereo not drawn) | 45 | 6.18 | 
15 | Cc1cc2c(cc1C(=O)N=C(N)N)S(=O)(=O)C(C)(C)C2C (stereo not drawn) | 14 | 6.51 | 
16 | CC1=C(N)c2cc(C)c(C(=O)N=C(N)N)cc2S1(=O)=O | 56 | 5.63 | 
17 | COC1(C)CS(=O)(=O)c2cc(C(=O)N=C(N)N)c(C)cc21 (stereo not drawn) | 40 | 6.49 | 
18 | Cc1cc2c(cc1C(=O)N=C(N)N)S(=O)(=O)C(C)(C)C2O (stereo not drawn) | 28 | 6.59 | 
19 | N=C(N)NC(=O)c1ccc2c(c1)S(=O)(=O)CC2O (stereo not drawn) | 1500 | < 4.00 | 
20 | CC(C)=C1CS(=O)(=O)c2cc(C(=O)N=C(N)N)c(C)cc21 | 54 | 5.30 | 
21 | Cc1cc2c(cc1C(=O)N=C(N)N)S(=O)(=O)CC2O (stereo not drawn) | 70 | 5.98 | 
22 | Cc1cc2c(cc1C(=O)N=C(N)N)S(=O)(=O)CCC2 | 95 | 4.84 | 
23 | Cc1cc2c(cc1C(=O)N=C(N)N)S(=O)(=O)CCCO2 | 28 | 6.27 | 
24 | CC1(C)CCS(=O)(=O)c2cc(C(=O)N=C(N)N)ccc21 | 2200 |  | 
25 | Cc1cc2c(cc1C(=O)N=C(N)N)S(=O)(=O)C(C)(C)CC2C (stereo not drawn) | 38 | 5.96 | 
26 | Cc1cc2c(cc1C(=O)N=C(N)N)S(=O)(=O)CCCC2 | 19 | 6.56 | 
27 | COC1CS(=O)(=O)c2cc(C(=O)N=C(N)N)c(C)cc21 (stereo not drawn) | 96 | 6.68 | 

Other lines, results leading:

Row | IC50 [1] [nM] | pIC50 (Homo sapiens [2]) | pIC50 (Homo sapiens [3]) | SMILES
28 | 30 | 6.94 |  | Cc1cc2c(cc1C(=O)N=C(N)N)S(=O)(=O)CC2(C)O (stereo not drawn)
29 | 24 | 7.11 |  | CCC1CS(=O)(=O)c2cc(C(=O)N=C(N)N)c(C)cc21 (stereo not drawn)
30 | 21 | 7.11 |  | Cc1cc2c(cc1C(=O)N=C(N)N)S(=O)(=O)CC2C(C)C (stereo not drawn)
31 | 43 | 6.80 |  | Cc1cc2c(cc1C(=O)N=C(N)N)S(=O)(=O)CC2(O)Cc1ccccc1 (stereo not drawn)
32 | 27 | 6.86 |  | COC1c2cc(C)c(C(=O)N=C(N)N)cc2S(=O)(=O)C1(C)C (stereo not drawn)
33 | 44 | 6.74 |  | Cc1cc2c(cc1C(=O)N=C(N)N)S(=O)(=O)CC2C (stereo not drawn)
34 | 17 | 6.99 |  | Cc1cc2c(cc1C(=O)N=C(N)N)S(=O)(=O)C(C)(C)C2(C)O (stereo not drawn)
35 | 13 | 6.94 |  | C=C1c2cc(C)c(C(=O)N=C(N)N)cc2S(=O)(=O)C1(C)C
36 | 34 | 7.11 |  | CCC1(O)CS(=O)(=O)c2cc(C(=O)N=C(N)N)c(C)cc21 (stereo not drawn)
37 |  | 6.93 |  | CC(C)c1ccc(C(=O)N=C(N)N)cc1S(C)(=O)=O [CARIPORIDE]
38 |  | 7.49 |  | Cc1cc(-n2cccc2)c(S(C)(=O)=O)cc1C(=O)N=C(N)N [ENIPORIDE]
